Measurements taken from ChEMBL document CHEMBL3414471 (J Med Chem, 2015).
The source made the active and inactive calls. The rule behind the calls is not given here.

What was measured:
[1] = biological target: T1, 5-hydroxytryptamine receptor 2C (Homo sapiens, UniProt P28335); test: Agonist activity at human 5-HT2C receptor expressed in HEK293 cells assessed as calcium flux by FLIPR assay; format: functional, cell-based
T1 sequence (P28335 whole entry): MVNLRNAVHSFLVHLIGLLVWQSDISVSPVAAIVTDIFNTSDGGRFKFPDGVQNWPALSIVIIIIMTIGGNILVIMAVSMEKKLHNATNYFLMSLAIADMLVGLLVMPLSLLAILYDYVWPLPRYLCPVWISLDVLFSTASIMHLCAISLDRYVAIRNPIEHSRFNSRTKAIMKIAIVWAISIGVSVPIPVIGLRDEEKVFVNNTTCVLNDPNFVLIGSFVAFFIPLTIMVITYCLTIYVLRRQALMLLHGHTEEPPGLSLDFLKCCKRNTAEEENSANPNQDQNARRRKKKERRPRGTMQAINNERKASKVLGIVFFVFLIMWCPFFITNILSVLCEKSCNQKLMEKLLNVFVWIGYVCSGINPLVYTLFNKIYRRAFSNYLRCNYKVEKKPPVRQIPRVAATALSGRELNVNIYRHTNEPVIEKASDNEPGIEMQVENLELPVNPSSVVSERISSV

[2] = biological target: T2, 5-hydroxytryptamine receptor 2C (Homo sapiens) (UniProt P28335); test: Agonist activity at human 5-HT2C receptor expressed in HEK293 cells assessed as calcium flux by FLIPR assay relative to 5-HT; format: functional, cell-based
T2 sequence (whole entry): T1 sequence (P28335 whole entry)
How it was run: (§1)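 Flp-In-293 cells stably expressing human 5-HT2A, 5-HT2B or 5-HT2C-INI; grown 24–48 h in DMEM/10% dialyzed FBS, plated on poly-L-Lys at 12000 cells/well in 1% dialyzed FBS for 24 h. Loaded 1 h at 37 °C with calcium dye in HBSS, 20 mM Hepes pH 7.40, 2.5 mM probenecid.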

[3] = biological target: T3, 5-hydroxytryptamine receptor 2B (Homo sapiens, UniProt P41595); test: Agonist activity at human 5-HT2B receptor expressed in HEK293 cells assessed as calcium flux by FLIPR assay; format: functional, cell-based
T3 sequence (P41595 whole entry): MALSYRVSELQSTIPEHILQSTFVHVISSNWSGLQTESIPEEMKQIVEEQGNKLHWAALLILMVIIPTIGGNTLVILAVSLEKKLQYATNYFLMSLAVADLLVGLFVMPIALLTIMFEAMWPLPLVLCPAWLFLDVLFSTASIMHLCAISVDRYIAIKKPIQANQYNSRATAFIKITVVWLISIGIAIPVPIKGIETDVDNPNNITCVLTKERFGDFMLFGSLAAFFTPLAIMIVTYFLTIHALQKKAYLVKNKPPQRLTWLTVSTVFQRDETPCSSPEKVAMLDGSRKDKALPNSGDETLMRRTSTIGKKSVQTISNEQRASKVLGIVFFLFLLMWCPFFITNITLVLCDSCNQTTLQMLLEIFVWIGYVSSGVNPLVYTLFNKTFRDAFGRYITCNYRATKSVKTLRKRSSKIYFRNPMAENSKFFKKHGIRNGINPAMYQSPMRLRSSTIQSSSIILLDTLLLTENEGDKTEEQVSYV

[4] = biological target: T3, 5-hydroxytryptamine receptor 2B; test: Agonist activity at human 5-HT2B receptor expressed in HEK293 cells assessed as calcium flux by FLIPR assay relative to 5-HT; format: functional, cell-based; how it was run: as §1
[5] = biological target: 5-hydroxytryptamine receptor 2A (Homo sapiens, UniProt P28223); test: Agonist activity at human 5-HT2A receptor expressed in HEK293 cells assessed as calcium flux at 10 uM by FLIPR assay; format: functional, cell-based
5-hydroxytryptamine receptor 2A, sequence (P28223 whole entry): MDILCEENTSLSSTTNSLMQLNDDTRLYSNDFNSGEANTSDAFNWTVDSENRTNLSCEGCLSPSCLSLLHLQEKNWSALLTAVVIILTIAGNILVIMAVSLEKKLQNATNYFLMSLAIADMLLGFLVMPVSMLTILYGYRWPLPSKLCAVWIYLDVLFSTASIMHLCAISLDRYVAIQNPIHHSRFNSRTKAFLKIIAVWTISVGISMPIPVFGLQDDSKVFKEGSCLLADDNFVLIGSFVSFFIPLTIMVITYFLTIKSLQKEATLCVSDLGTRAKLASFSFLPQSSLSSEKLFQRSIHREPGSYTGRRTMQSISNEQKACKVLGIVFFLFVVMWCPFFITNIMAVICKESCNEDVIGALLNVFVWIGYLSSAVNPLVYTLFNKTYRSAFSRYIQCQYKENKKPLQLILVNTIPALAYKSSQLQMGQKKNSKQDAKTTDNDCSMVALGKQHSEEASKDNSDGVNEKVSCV
How it was run: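 Flp-In-293 cells stably expressing human 5-HT2A, 5-HT2B or 5-HT2C-INI, grown in DMEM with 10% dialyzed FBS, then plated for 24 h in 1% dialyzed FBS. Cells were loaded 1 h at 37 °C with calcium dye in Hepes-buffered HBSS, pH 7.40, containing 2.5 mM probenecid. FLIPR read 10 s baseline, then 120 s after drug addition.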

[6] = Permeability from apical to basolateral side in human Caco2 cells at pH 7.4; format: ADME, cell-based; settings: caco-2, pH 7.4
How it was run: (§2)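 Caco-2 monolayer permeability measured A–B and B–A in pH 7.4 buffer, reported as ×10−6 cm/s; A–B/B–A ratio derived from these.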

[7] = Permeability from basolateral to apical side in human Caco2 cells at pH 7.4; format: ADME, cell-based; settings: caco-2, pH 7.4; how it was run: as §2
[8] = Efflux ratio of permeability from apical to basolateral side over basolateral to apical side in human Caco2 cells at pH 7.4; format: ADME, cell-based; settings: caco-2, pH 7.4
Liver microsome = test: Metabolic stability in human liver microsomes; format: ADME
How it was run: (§3)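 Incubation with human or CD-1 mouse liver microsomes for 1 h; stability expressed as % parent compound remaining.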

Liver = test: Metabolic stability in mouse liver microsomes; format: ADME; how it was run: as §3
CYP3A = CYP3A (Homo sapiens, UniProt P08684+P20815+P24462+Q9HB55); test: Inhibition of human CYP3A using midazolam as substrate at 10 uM; format: ADME; settings: probe midazolam
How it was run: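 Human liver microsomes, test compound at 10 µM, midazolam as CYP3A substrate; percent inhibition reported; run by a contract lab.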

CYP2D6 = CYP2D6 (Homo sapiens, UniProt P10635); test: Inhibition of human CYP2D6 using dextromethorphan as substrate at 10 uM; format: ADME; settings: probe dextromethorphan
CYP2D6, sequence (P10635 whole entry): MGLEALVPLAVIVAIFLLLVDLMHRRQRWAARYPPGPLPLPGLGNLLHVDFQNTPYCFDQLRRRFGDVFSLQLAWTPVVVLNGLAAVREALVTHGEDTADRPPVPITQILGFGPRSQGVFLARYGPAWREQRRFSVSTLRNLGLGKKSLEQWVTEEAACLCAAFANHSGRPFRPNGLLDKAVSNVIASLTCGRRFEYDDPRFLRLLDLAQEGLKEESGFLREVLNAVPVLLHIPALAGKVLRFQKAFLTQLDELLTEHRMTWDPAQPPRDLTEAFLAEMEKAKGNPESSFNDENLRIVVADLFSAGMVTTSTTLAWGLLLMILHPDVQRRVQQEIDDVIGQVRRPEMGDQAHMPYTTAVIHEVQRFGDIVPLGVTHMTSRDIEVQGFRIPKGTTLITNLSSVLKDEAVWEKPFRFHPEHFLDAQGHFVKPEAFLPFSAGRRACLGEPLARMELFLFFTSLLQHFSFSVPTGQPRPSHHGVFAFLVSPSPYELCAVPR

CYP2C9 = CYP2C9 (Homo sapiens, UniProt P11712); test: Inhibition of human CYP2C9 using diclofenac as substrate at 10 uM; format: ADME; settings: probe diclofenac
CYP2C9, sequence (P11712 whole entry): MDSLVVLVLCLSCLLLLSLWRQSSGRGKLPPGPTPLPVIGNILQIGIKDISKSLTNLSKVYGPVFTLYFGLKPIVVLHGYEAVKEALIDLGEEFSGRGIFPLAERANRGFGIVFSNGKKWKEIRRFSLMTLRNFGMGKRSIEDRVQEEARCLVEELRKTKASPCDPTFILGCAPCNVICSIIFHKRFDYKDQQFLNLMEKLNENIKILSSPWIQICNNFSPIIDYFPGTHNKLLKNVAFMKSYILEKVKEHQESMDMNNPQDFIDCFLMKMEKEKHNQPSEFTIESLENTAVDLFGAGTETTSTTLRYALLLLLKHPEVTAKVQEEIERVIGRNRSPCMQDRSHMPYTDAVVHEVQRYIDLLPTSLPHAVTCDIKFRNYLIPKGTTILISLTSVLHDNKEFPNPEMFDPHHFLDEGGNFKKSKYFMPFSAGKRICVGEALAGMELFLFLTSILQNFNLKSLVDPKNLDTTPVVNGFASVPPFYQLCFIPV

CYP2C19 = CYP2C19 (Homo sapiens, UniProt P33261); test: Inhibition of human CYP2C19 using omeprazole as substrate at 10 uM; format: ADME; settings: probe omeprazole
CYP2C19, sequence (P33261 whole entry): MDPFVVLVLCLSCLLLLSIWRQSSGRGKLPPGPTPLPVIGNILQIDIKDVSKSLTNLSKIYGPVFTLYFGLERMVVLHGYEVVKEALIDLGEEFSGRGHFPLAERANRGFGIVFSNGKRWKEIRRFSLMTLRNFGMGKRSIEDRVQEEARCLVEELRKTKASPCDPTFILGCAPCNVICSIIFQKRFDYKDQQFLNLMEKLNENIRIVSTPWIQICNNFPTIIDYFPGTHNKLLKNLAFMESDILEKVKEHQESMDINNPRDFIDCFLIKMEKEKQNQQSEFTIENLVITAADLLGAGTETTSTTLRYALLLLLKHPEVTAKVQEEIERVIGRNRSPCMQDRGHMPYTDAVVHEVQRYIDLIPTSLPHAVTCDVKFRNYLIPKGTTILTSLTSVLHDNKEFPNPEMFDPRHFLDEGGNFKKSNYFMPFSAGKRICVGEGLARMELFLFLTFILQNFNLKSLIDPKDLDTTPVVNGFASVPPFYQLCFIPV

CYP2B6 = biological target: T4, CYP2B6 (Homo sapiens, UniProt P20813); test: Inhibition of human CYP2B6 using bupropion as substrate at 10 uM; format: ADME; settings: probe bupropion
T4 sequence (P20813 whole entry): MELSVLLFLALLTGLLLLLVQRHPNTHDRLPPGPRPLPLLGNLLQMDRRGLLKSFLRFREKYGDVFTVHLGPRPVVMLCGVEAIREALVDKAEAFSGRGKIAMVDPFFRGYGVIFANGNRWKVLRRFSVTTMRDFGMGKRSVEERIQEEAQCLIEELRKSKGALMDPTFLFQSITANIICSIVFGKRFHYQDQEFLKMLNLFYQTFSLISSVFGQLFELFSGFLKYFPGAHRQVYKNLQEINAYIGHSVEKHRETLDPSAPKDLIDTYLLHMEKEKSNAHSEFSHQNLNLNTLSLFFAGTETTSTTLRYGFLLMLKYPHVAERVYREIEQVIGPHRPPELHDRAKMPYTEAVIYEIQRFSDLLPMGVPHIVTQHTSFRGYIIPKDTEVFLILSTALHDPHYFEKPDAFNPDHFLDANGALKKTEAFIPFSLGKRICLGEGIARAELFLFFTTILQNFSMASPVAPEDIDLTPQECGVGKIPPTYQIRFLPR

[9] = biological target: Voltage-gated inwardly rectifying potassium channel KCNH2 (Homo sapiens, UniProt Q12809); test: Inhibition of human ERG channel expressed in CHO cells by patch clamp method; format: cell-based
Voltage-gated inwardly rectifying potassium channel KCNH2, sequence (Q12809 whole entry): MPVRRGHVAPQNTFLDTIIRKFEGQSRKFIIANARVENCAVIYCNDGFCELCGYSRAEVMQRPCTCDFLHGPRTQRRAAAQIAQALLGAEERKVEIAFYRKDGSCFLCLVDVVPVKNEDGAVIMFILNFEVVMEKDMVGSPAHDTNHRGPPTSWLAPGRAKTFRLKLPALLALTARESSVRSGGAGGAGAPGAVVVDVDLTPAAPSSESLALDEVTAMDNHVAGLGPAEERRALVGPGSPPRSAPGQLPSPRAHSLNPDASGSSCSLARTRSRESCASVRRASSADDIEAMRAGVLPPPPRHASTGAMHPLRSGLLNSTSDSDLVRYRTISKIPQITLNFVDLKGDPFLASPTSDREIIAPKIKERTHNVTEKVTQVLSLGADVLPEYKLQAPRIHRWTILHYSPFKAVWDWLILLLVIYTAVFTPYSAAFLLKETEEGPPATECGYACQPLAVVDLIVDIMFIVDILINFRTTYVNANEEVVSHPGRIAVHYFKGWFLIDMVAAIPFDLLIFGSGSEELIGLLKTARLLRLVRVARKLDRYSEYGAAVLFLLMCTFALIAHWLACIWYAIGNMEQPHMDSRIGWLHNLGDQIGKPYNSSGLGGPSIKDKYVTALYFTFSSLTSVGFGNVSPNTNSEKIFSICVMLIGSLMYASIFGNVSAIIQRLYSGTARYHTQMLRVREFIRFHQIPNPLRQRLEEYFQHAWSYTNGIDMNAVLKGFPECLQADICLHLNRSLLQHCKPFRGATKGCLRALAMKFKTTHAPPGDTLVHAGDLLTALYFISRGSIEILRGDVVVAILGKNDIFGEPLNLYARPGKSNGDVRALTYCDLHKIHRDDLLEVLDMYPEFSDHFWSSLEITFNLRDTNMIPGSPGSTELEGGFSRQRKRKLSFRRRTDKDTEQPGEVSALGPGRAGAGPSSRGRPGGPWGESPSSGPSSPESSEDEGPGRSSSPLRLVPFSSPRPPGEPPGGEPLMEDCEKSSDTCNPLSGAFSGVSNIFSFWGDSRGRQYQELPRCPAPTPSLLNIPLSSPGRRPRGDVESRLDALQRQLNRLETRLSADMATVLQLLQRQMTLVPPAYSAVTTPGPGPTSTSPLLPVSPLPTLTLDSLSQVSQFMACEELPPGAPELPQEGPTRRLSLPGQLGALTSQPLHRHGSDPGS

Salmonella typhimurium [10] = test: Mutagenic activity in Salmonella typhimurium TA98 at 10 to 100 uM by ames test; format: toxicity, organism-based; settings: salmonella enterica subsp. enterica serovar typhimurium
How it was run: (§4)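 Ames fluctuation test in Salmonella strains TA98, TA100, TA1535 and TA1537, with and without S9, at 10, 50 and 100 µM; scored negative or positive.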

Salmonella typhimurium [11] = test: Mutagenic activity in Salmonella typhimurium TA98 at 10 to 100 uM by ames test in presence of S9 mixture; format: toxicity, organism-based; settings: salmonella enterica subsp. enterica serovar typhimurium; how it was run: as §4
Salmonella typhimurium [12] = test: Mutagenic activity in Salmonella typhimurium TA100 at 10 to 100 uM by ames test; format: toxicity, organism-based; settings: salmonella enterica subsp. enterica serovar typhimurium; how it was run: as §4
Salmonella typhimurium [13] = test: Mutagenic activity in Salmonella typhimurium TA100 at 10 to 100 uM by ames test in presence of S9 mixture; format: toxicity, organism-based; settings: salmonella enterica subsp. enterica serovar typhimurium; how it was run: as §4
Salmonella typhimurium [14] = test: Mutagenic activity in Salmonella typhimurium TA1535 at 10 to 100 uM by ames test; format: toxicity, organism-based; settings: salmonella enterica subsp. enterica serovar typhimurium; how it was run: as §4
Salmonella typhimurium [15] = test: Mutagenic activity in Salmonella typhimurium TA1535 at 10 to 100 uM by ames test in presence of S9 mixture; format: toxicity, organism-based; settings: salmonella enterica subsp. enterica serovar typhimurium; how it was run: as §4
Salmonella typhimurium [16] = test: Mutagenic activity in Salmonella typhimurium TA1537 at 10 to 100 uM by ames test; format: toxicity, organism-based; settings: salmonella enterica subsp. enterica serovar typhimurium; how it was run: as §4
Salmonella typhimurium [17] = test: Mutagenic activity in Salmonella typhimurium TA1537 at 10 to 100 uM by ames test in presence of S9 mixture; format: toxicity, organism-based; settings: salmonella enterica subsp. enterica serovar typhimurium; how it was run: as §4
[18] = Drug uptake in CD1 mouse brain at 10 mg/kg, ip after 0.5 hrs; format: ADME, organism-based; design: dose 10 mg/kg, route intraperitoneal; settings: read-out: Drug uptake
How it was run: (§5)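 CD1 mice received a single 10 mg/kg ip dose formulated in pure water. Brain (ng/g) and plasma (ng/mL) levels were measured at 0.5 and 2 h. Brain/plasma ratio assumed a brain tissue density of 1 g/mL.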

[19] = Drug uptake in CD1 mouse brain at 10 mg/kg, ip after 2 hrs; format: ADME, organism-based; design: dose 10 mg/kg, route intraperitoneal; settings: read-out: Drug uptake; how it was run: as §5
[20] = Plasma concentration in CD1 mouse at 10 mg/kg, ip after 0.5 hrs; format: ADME, organism-based; design: dose 10 mg/kg, route intraperitoneal; how it was run: as §5
[21] = Plasma concentration in CD1 mouse at 10 mg/kg, ip after 2 hrs; format: ADME, organism-based; design: dose 10 mg/kg, route intraperitoneal; how it was run: as §5
Nucleic Acid [22] = test: Ratio of drug uptake from brain to plasma in CD1 mouse at 10 mg/kg, ip after 0.5 hrs; format: ADME, organism-based; design: dose 10 mg/kg, route intraperitoneal
Nucleic Acid [23] = test: Ratio of drug uptake from brain to plasma in CD1 mouse at 10 mg/kg, ip after 2 hrs; format: ADME, organism-based; design: dose 10 mg/kg, route intraperitoneal
Mus musculus = test: Antipsychotic activity in C57BL/6J mouse assessed as reduction of amphetamine-induced locomotor activity administered ip 15 mins prior to amphetamine challenge measured for 105 mins by open field test relative to vehicle-treated control; format: functional, organism-based
[24] = Plasma protein binding in human at 10 uM; format: ADME, cell-free
How it was run: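 Human plasma protein binding determined at 10 µM compound, expressed as % bound.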

[25] = biological target: T2, 5-hydroxytryptamine receptor 2C (Homo sapiens); test: (§6) Agonist activity at 5HT2C receptor (unknown origin) relative to control
[26] = biological target: T1, 5-hydroxytryptamine receptor 2C; test: as §6
[27] = biological target: T3, 5-hydroxytryptamine receptor 2B; test: Agonist activity at 5HT2B receptor (unknown origin) relative to control; how it was run: as §1
Homo sapiens = species: Homo sapiens; test: Selectivity ratio of EC50 for 5HT2B receptor (unknown origin) to EC50 for 5HT2C receptor (unknown origin)

With `C=C(F)COc1ccc(Cl)cc1[C@H]1C[C@@H]1CN.Cl` the EC50 [1] was 133 nM, the Emax [2] was 81% and the EC50 [3] was 1690 nM. The Emax [4] was 27%, the Activity [5] was “inactive” and the permeability [6] was 38.3 ×10⁻⁶ cm/s. It also gave a permeability [7] of 10.8 ×10⁻⁶ cm/s, a Ratio [8] of 3.5 and a Stability (Liver microsome) of 80%. The Stability (Liver) was 62%, the inhibition at 10 µM (CYP3A) was 27% and the inhibition at 10 µM (CYP2D6) was 80%. For the same compound, the inhibition at 10 µM (CYP2C9) was 51%, the inhibition at 10 µM (CYP2C19) was 33% and the inhibition at 10 µM (CYP2B6) was 77%. For the same compound, the IC50 [9] was 3.98 µM, the Activity (Salmonella typhimurium [10]) was “Non-toxic” and the Activity (Salmonella typhimurium [11]) was “Non-toxic”. For the same compound, the Activity (Salmonella typhimurium [12]) was “Non-toxic”, the Activity (Salmonella typhimurium [13]) was “Non-toxic” and the Activity (Salmonella typhimurium [14]) was “Non-toxic”. For the same compound, the Activity (Salmonella typhimurium [15]) was “Non-toxic”, the Activity (Salmonella typhimurium [16]) was “Non-toxic” and the Activity (Salmonella typhimurium [17]) was “Non-toxic”. The concentration at 0.5 h [18] was 17500 ng/g, the concentration at 2 h [19] was 14700 ng/g and the concentration at 0.5 h [20] was 1440 ng/mL. For the same compound, the concentration at 2 h [21] was 903 ng/mL, the BPR (Nucleic Acid [22]) was 12.1 and the BPR (Nucleic Acid [23]) was 16.2. For the same compound, the Activity (Mus musculus) was “Dose-dependent effect” and the PPB [24] was 68%.

Compound `Clc1cccc(COc2cncc(N3CCNCC3)n2)c1` has an Emax [25] of 93%, an EC50 [26] of 0.11 nM and an EC50 [27] of 65.3 nM. It also gave an Emax [27] of 57% and a Ratio EC50 (Homo sapiens) of 600.
